# Results as given in ChEMBL document CHEMBL4261590, “Design, synthesis, and evaluation of chalcone analogues incorporate α,β-Unsaturated ketone functionality as anti-lung cancer agents via evoking ROS to induce pyroptosis” (Eur J Med Chem, 2018).
# The source made the active and inactive calls. The calls are words filed in the database; no cut-off is given here.
# How the values were obtained:
# NCI-H460 [1] = assay: Antiproliferative activity against human NCI-H460 cells at 5 uM after 72 hrs by MTT assay; assay type: functional, cell-based
# Outline: (§1)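 Single-concentration screen at 5 μM. Cells seeded at 3000 per well, cultured overnight, treated 72 h. MTT (5 mg/mL stock) added for 4 h, formazan dissolved in DMSO, absorbance at 490 nm. Growth inhibition rate = [1 − A treated/A control]×100%.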
# NCI-H1975 [2] = assay: Antiproliferative activity against human NCI-H1975 cells at 5 uM after 72 hrs by MTT assay; assay type: functional, cell-based; outline: as §1
# A549 [3] = assay: Antiproliferative activity against human A549 cells after 72 hrs by MTT assay; assay type: functional, cell-based; settings: A549, 72 h
# Outline: (§2)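 Cells seeded at 3000 per well, cultured overnight, then exposed to compounds for 72 h at 37 °C, 5% CO2. MTT (5 mg/mL stock) added for 4 h, formazan dissolved in DMSO, absorbance read at 490 nm. Inhibition calculated as [1 − A treated/A control]×100%, and IC50 derived from the inhibition data. Mean ± SEM of three independent experiments.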
# NCI-H460 [4] = assay: Antiproliferative activity against human NCI-H460 cells after 72 hrs by MTT assay; assay type: functional, cell-based; settings: NCI-H460, 72 h; outline: as §2
# NCI-H1975 [5] = assay: Antiproliferative activity against human NCI-H1975 cells after 72 hrs by MTT assay; assay type: functional, cell-based; settings: NCI-H1975, 72 h; outline: as §2
# NCI-H460 [6] = assay: Inhibition of colony formation in human NCI-H460 cells after 12 hrs by crystal violet staining-based assay; assay type: functional, cell-based
# Outline: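 Cells seeded at 1000 per well and grown overnight. Exposed to compounds at 1.25, 2.5 and 5 μM for 12 h, then switched to normal medium for about 8 days. Colonies stained with crystal violet and photographed.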
# NCI-H460 [7] = assay: Antiproliferative activity against human NCI-H460 cells at 5 uM after 12 to 72 hrs by MTT assay; assay type: functional, cell-based; settings: TDE = time-dependent effect
# Outline: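 Time course at 5 μM, with exposures of 12, 24, 48 and 72 h. Cells seeded at 3000 per well after overnight attachment. Viability read by MTT (5 mg/mL stock, 4 h), formazan dissolved in DMSO, absorbance at 490 nm.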
# A549 [8] = assay: Antiproliferative activity against human A549 cells at 5 uM after 72 hrs by MTT assay; assay type: functional, cell-based; outline: as §1
# NCI-H460 [9] = assay: Induction of pyroptosis in human NCI-H460 cells at 20 uM assessed as loss of osmotic potential at 20 uM after 19 to 24 hrs by bright field microscopic analysis; assay type: functional, cell-based
# Outline: (§3)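 Cells plated at 300,000/well 24 h before stimulation, then exposed to compound at 20 μM for 19 and 24 h. Cisplatin (20 μg/mL, 24 h) run alongside, with DMSO-treated cells as control. Morphology recorded by static bright-field microscopy.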
# NCI-H460 [10] = assay: Induction of pyroptosis in human NCI-H460 cells assessed as cytoplasmic swelling at 20 uM after 19 to 24 hrs by bright field microscopic analysis; assay type: functional, cell-based; outline: as §3
# NCI-H460 [11] = assay: Induction of pyroptosis in human NCI-H460 cells assessed as reduction in pro-caspase-3 protein expression at 5 uM by Western blot analysis; assay type: functional, cell-based; settings: TDE = time-dependent effect
# NCI-H460 [12] = assay: Induction of intracellular ROS accumulation in human NCI-H460 cells at 10 uM after 3 to 24 hrs by DCFH-DA staining-based flow cytometric analysis; assay type: functional, cell-based
# Outline: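 Cells plated at 300,000/well for 24 h, then treated at 10 μM for 3, 6, 12 and 24 h. Switched to serum-free medium and loaded with DCFH-DA (10 μM) for 30 min at 37 °C in the dark. Cells collected and analysed by flow cytometry.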
# NCI-H460 [13] = assay: Inhibition of colony formation in human NCI-H460 cells preincubated with 5 mM NAC for 1 hr followed by compound addition at 5 uM after 12 hrs by crystal violet staining-based assay; assay type: functional, cell-based
# Outline: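 Cells pre-incubated with 5 mM NAC for 1 h, then exposed to compound at 5 μM for 12 h. Medium replaced with fresh medium and colonies grown about 8 days. Colonies stained with crystal violet and imaged.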
# Mus musculus = assay: (§4) Acute toxicity in BALB/c mouse assessed as mortality at 500 mg/kg, ip administered as single dose on day 1 measured during 14 days; assay type: organism-based; settings: in vivo, 336 h
# Outline: (§5)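 Male wild-type BALB/c mice (26-33 g), randomised into groups of n=6 (vehicle, reference agent, test). Single intraperitoneal injection at 500 mg/kg on the first day only. Housed on a 12 h light-dark cycle at 25 °C with free water and diet. Deaths recorded over 14 days, then all animals euthanised.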
# NCI-H460 [14] = assay: Antiproliferative activity against human NCI-H460 cells assessed as reduction in cell viability preincubated with 5 mM NAC for 1 hr followed by compound addition at 5 uM after 48 hrs by MTT assay; assay type: functional, cell-based
# Outline: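 Cells pre-incubated with 5 mM NAC for 1 h, then exposed to compound at 5 μM for 48 h. Viability read by MTT at 490 nm after formazan solubilisation in DMSO. Groups compared against compound-only and NAC-only treatments.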
# NCI-H460 [15] = assay: Induction of intracellular ROS accumulation in human NCI-H460 cells pre-treated with 5 mM NAC for 1 hr followed by compound addition at 10 uM for 3 hrs by DCFH-DA staining-based flow cytometric analysis; assay type: functional, cell-based
# Outline: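 Cells plated at 300,000/well for 24 h, pretreated with 5 mM NAC for 1 h, then given compound at 10 μM for 3 h. Loaded with DCFH-DA (10 μM) for 30 min at 37 °C in the dark in serum-free medium. Read by flow cytometry.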
# NCI-H460 [16] = assay: Induction of pyroptosis in human NCI-H460 cells assessed as release of cellular content at 20 uM after 19 to 24 hrs by bright field microscopic analysis; assay type: functional, cell-based; outline: as §3
# NCI-H460 [17] = assay: Induction of pyroptosis in human NCI-H460 cells pretreated with 20 mM NAC for 4 hrs followed by compound addition assessed as at 20 uM after 24 hrs by bright field microscopic analysis; assay type: functional, cell-based
# Outline: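 Cells plated at 300,000/well, pretreated with NAC (20 mM) for 4 h, then given compound at 20 μM for 24 h. Pyroptotic morphology recorded by bright-field microscopic imaging, with DMSO-treated cells as control.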
# [18] = as §4; assay type: organism-based; settings: BALB/c, in vivo; outline: as §5
Compound,Activity (NCI-H460 [1]),Activity (NCI-H1975 [2]),Activity (A549 [8]),other results
C=CC(=O)Nc1ccc(C(=O)/C=C/c2cc(OC)ccc2OC)cc1,Active,Active,–,–
C=CC(=O)Nc1ccc(C(=O)/C=C/c2cc(OC)c(OC)c(OC)c2)cc1,Active,Active,–,IC50 (A549 [3]): 4 µM; IC50 (NCI-H460 [4]): 2 µM; IC50 (NCI-H1975 [5]): 5.4 µM; inhibition (NCI-H460 [6]): Dose-dependent effect; Activity (NCI-H460 [7]): Tde
C=CC(=O)Nc1ccc(C(=O)/C=C/c2ccc(OC)c(OC)c2)cc1,Active,Active,inactive,–
C=CC(=O)Nc1ccc(C(=O)/C=C/c2cc(OC)ccc2F)cc1,Active,Active,–,–
C=CC(=O)Nc1ccc(C(=O)/C=C/c2ccc(Cl)cc2Cl)cc1,Active,Active,–,–
C=CC(=O)Nc1ccc(C(=O)/C=C/c2ccc(N(C)C)cc2)cc1,Active,Active,inactive,–
C=CC(=O)Nc1ccc(C(=O)/C=C/c2cccc(F)c2)cc1,Active,Active,–,–
C=CC(=O)Nc1ccc(C(=O)/C=C/c2ccc(F)c(F)c2)cc1,Active,Active,inactive,–
C=CC(=O)Nc1ccc(C(=O)/C=C/c2ccc(Cl)cc2)cc1,Active,Active,inactive,–
C=CC(=O)Nc1ccc(C(=O)/C=C/c2ccccc2C(F)(F)F)cc1,Active,Active,Active,–
C=CC(=O)Nc1ccc(C(=O)/C=C/c2cccc(Cl)c2Cl)cc1,Active,Active,–,–
Nc1ccc(C(=O)/C=C/c2ccccc2Cl)cc1,Active,Active,Active,–
C=CC(=O)Nc1ccc(C(=O)/C=C/c2ccccc2Cl)cc1,Active,Active,Active,Activity (NCI-H460 [9]): Active; Activity (NCI-H460 [10]): Active; IC50 (A549 [3]): 3.2 µM; Activity (NCI-H460 [11]): Tde; Activity (NCI-H460 [12]): Active; inhibition (NCI-H460 [13]): inactive; IC50 (NCI-H460 [4]): 2.3 µM; Activity (Mus musculus): Non-Toxic; IC50 (NCI-H1975 [5]): 5.7 µM; inhibition (NCI-H460 [6]): Dose-dependent effect; Activity (NCI-H460 [7]): Tde; Activity (NCI-H460 [14]): inactive; Activity (NCI-H460 [15]): inactive; Activity (NCI-H460 [16]): Active; Activity (NCI-H460 [17]): inactive
C=CC(=O)Nc1ccc(C(=O)/C=C/c2ccccc2)cc1,Active,Active,–,–
COc1cc(O)c(CC=C(C)C)c(O)c1C(=O)/C=C/c1ccc(O)cc1 [XANTHOHUMOL],–,–,–,IC50 (A549 [3]): 11.9 µM; IC50 (NCI-H460 [4]): 7.5 µM; IC50 (NCI-H1975 [5]): 13 µM
C=CC(=O)Nc1ccc(C(=O)/C=C/c2ccc(Cl)c(Cl)c2)cc1,Active,Active,inactive,–
C=CC(=O)Nc1ccc(C(=O)/C=C/c2cccc(OC)c2OC)cc1,Active,Active,–,–
O=C1/C(=C/c2ccccc2F)CNC/C1=C\c1ccccc1F,–,–,–,mortality at 336 h [18]: 33.3%
C=CC(=O)Nc1ccc(C(=O)/C=C/c2ccccc2F)cc1,Active,Active,–,–
C=CC(=O)Nc1ccc(C(C)=O)cc1,Active,Active,Active,–
C=CC(=O)Nc1ccc(C(=O)/C=C/c2c(F)cccc2F)cc1,Active,Active,–,–
C=CC(=O)Nc1ccc(C(=O)/C=C/c2ccccc2Br)cc1,Active,Active,–,IC50 (A549 [3]): 4.4 µM; IC50 (NCI-H460 [4]): 2.2 µM; IC50 (NCI-H1975 [5]): 5.2 µM; inhibition (NCI-H460 [6]): Dose-dependent effect; Activity (NCI-H460 [7]): Tde
C=CC(=O)Nc1ccc(C(=O)/C=C/c2ccc(OC)cc2)cc1,Active,Active,inactive,–
